High-throughput results from PubChem BioAssay.
In the library only some 4.7% were active in any assay of this set; here they are far more common.
MC4R ag barr: human MC4R agonism via beta-arrestin. activation, % at 8.9 µM. U2OS MC4R beta-arrestin complementation, luminescence; percent of melanotan II response, DMSO zero. P32245. actives 0.98% (n = 360,000);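 active = activation above a per-plate cutoff, the mean activation of sample wells on that plate plus 3 SD, cut at about 8% in these data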
HTR2A ag: mouse HTR2A agonism via beta-arrestin recruitment; P35363; CHO-K1 mHTR2A beta-arrestin complementation, luminescence; percent of 30 µM serotonin response; activation, % at 7.6 µM; actives 0.66% (n = 360,000);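 active = activation above a run cutoff, the mean activation of all tested compounds plus 3 SD, cut at about 14% in these data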
FXN GAA850 act: increases GAA850 frataxin promoter reporter activity | HEK293 lucGAA850 FXN promoter luciferase reporter, 24 h; percent of 10 µM SAHA response | activation, % at 6 µM | actives 0.56% (n = 360,000) | AID 540364;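 active = activation above the average of all compounds screened plus 3 SD, cutoff fixed separately per campaign, cut at about 7.5% in these data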
AHR act: activators of human aryl hydrocarbon receptor; AHR-responsive luciferase reporter cells, luminescence; activation, % at 5 µM; actives 2.5% (n = 320,000); in the data active = activation above about 47%
MC4R antagonist: blocks human MC4R cAMP signaling | actives 0.48% (n = 360,000) | P32245 | inhibition, % at 6.5 µM | MC4R-expressing cells, MTII-stimulated cAMP, LANCE TR-FRET;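 active = inhibition above its plate's cutoff, the mean of tested wells on that plate plus 3 SD, cut at about 29% in these data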
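Test system: U2OS cells stably expressing human melanocortin 4 receptor (MC4R); also added: Melanotan II challenge; compound: 6.5 µM single dose; timing: 30-min compound preincubation, 1-h Melanotan II challenge, 1-h detection, room temperature; signal: Eu-cAMP/anti-cAMP TR-FRET, emission 671 nm; repeats: one well per compound, no replicates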
Numbers stand for hits; i = inactive; nt = no result given.

SMILES	MC4R ag barr	HTR2A ag	FXN GAA850 act	AHR act	MC4R antagonist
CSc1ccccc1NC(=O)c1cc(-c2ccc3c(c2)OCO3)on1	12	i	i	i	i
COc1cc(O)sc1C=Nc1ccc(Cl)cc1	i	i	i	48	i
Nc1ccccc1Sc1c[nH]c2ccccc12	i	i	i	i	i
O=C(CSc1nnnn1-c1ccc(F)cc1)Nc1ccccc1F	i	i	i	nt	i
O=C(N/N=C/c1sc(N2CCCCC2)nc1-c1cccs1)C1CC1	i	i	i	68	i
CCOc1ccc(Cl)cc1-c1cc(C(=O)Nc2ccc(F)cc2)[nH]n1	i	i	i	nt	i
CCCCN1C(=O)C(CC(=O)NCC2CCCCC2)CC(C(=O)N2CCOCC2)=C1C (centres undefined)	i	i	i	nt	i
Cc1cc(=O)[nH]c2c1c(C)nn2-c1ccccc1	i	i	i	62	i
CCCOc1ccccc1C(=O)N(Cc1cccc(Br)c1)C1CCS(=O)(=O)C1 (centres undefined)	i	i	i	i	i
COc1cccc(OC)c1C(=O)Nc1ccccc1N1CCCC1	i	i	i	i	i
O=C(NCc1cccnc1)c1cc(C2CCCCN2C(=O)CCCc2ccccc2)on1 (centres undefined)	i	i	i	nt	i
O=C1c2cccc3cccc(c23)C(=O)N1c1ccncc1	i	i	i	i	i
Cc1cc(C(F)(F)F)c(C#N)c(SCC(=O)Nc2nc3ccccc3s2)n1	i	i	i	57	i
CC[n+]1c(/C=C/N(C)c2ccccc2)n(-c2ccccc2)c2ccc(-c3nc4ccccc4s3)cc21	16.3	20.3	i	i	i
COc1ccccc1N(C(C)=O)c1nc(C)cc(C)c1C#N	i	i	i	47.6	i
CCN1CCN(C(=O)c2cc(COc3ccc(F)c(F)c3)on2)[C@@H](C)C1=O	i	i	i	nt	i
Cc1cccnc1C(NC(=O)C1CCN(CCCOc2ccc(F)cc2)CC1)c1ccccc1 (centres undefined)	i	i	i	nt	i
COc1ccccc1NC(=O)Nc1ccccc1SC	i	i	i	i	i
CCOc1ccc(-n2c(N)c(-c3nc4ccccc4[nH]3)sc2=S)cc1	8.8	i	i	72	i
COC(=O)C1=C(C)N(Cc2ccccc2)C(=NCc2cccc(C(F)(F)F)c2)N[C@H]1c1cccc(F)c1	13	i	i	i	i
O=C(N/N=C/c1ccc(-c2cccc(C(F)(F)F)c2)o1)c1ccccc1O	i	i	i	i	i
Cc1ccc(C(O)c2ncc(-c3ccc(Cl)cc3)[nH]2)cc1 (centres undefined)	i	i	i	nt	i
C=CCn1c(SCC(=O)N2CCN(c3ccccc3)CC2)nc2c([nH]c3ccccc32)c1=O	i	i	i	66	i
Nn1c(-c2cccs2)nc2sc3c(c2c1=O)CCCC3	i	i	i	58	i
COc1ccc(NC(=O)c2sc3nc(C)cc(C)c3c2N)cc1	i	i	i	i	i
SMILES	MC4R ag barr	HTR2A ag	FXN GAA850 act	AHR act	MC4R antagonist
CC(=O)NCCNC(=O)C1(C)Cc2c(-c3ccc(NC(C)=O)cc3)ccnc2O1 (centres undefined)	i	i	i	nt	i
Fc1ccccc1Cc1noc(CN(Cc2ccccn2)CC2CCCO2)n1 (centres undefined)	i	i	i	i	i
O=c1c2[nH]c3ccccc3c2ncn1C1CCCCC1	i	i	i	48	i
COCCCNc1c2c3c(cccc3[nH]c1=O)C(=O)c1ccccc1-2	i	i	i	69.7	i
Cn1c(SCC(=O)NCC2CCCO2)nc2c([nH]c3ccccc32)c1=O (centres undefined)	i	i	i	i	i
CCN(c1cccc(C)c1)S(=O)(=O)c1ccc2c(c1)N(C(C)=O)CCS2	i	i	i	i	i
O=C(Nc1c(C(=O)c2ccccc2)oc2ccccc12)c1cc(-c2ccccc2O)n[nH]1	i	i	i	68	i
C=CCc1c(C)nc(C)nc1N/N=C/c1ccc(F)cc1	i	i	i	77	i
C[C@@H]1CN([C@H](C)CO)C(=O)CCCn2nncc2CO[C@H]1CN(C)Cc1ccc(Cl)c(Cl)c1	i	i	i	nt	i
O=C(CSc1nnnn1-c1ccc(Cl)cc1)NC(=O)Nc1ccc2c(c1)OCCO2	9.3	i	i	i	i
Cc1ccccc1CSc1nsc(N)n1	i	i	i	i	i
Brc1ccc(-c2cnc(-c3cccs3)o2)cc1	i	i	i	66	i
CCCOc1ccc(/C=C/C(=O)Nc2ccc([N+](=O)[O-])cc2C)cc1OC	11.8	i	i	i	i
O=[N+]([O-])c1ccc(O)c(C=Nc2cccc3ccccc23)c1	i	i	i	52.1	i
